Assay [1] deals with Mycobacterium tuberculosis H37Rv. In words: (§1) Inhibition of Mycobacterium tuberculosis H37Rv FAAL19. The settings on record: TDE = time-dependent effect. Put shortly:
(§2)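 Purified enzyme pre-incubated with increasing LAMS concentrations, then activity measured by radio-TLC acyl-adenylation assay. Dose-response data fitted to the Morrison tight-binding equation using enzyme concentration to obtain apparent Ki.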

The test system is the same in assay [2]. Nature of the assay: (§3) Inhibition of Mycobacterium tuberculosis H37Rv FACL28. The settings on record: TDE = time-dependent effect. The method, boiled down: as §2
For assay [3], the system named is Mycobacterium tuberculosis. Nature of the assay: Antimicrobial activity against Mycobacterium tuberculosis H37Rv assessed as concentration required for 100-fold reduction in bacterial CFU. The format is functional. Put shortly: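 H37Rv culture serially diluted and plated on Middlebrook 7H10 agar with OADC containing various concentrations of the acyl-AMS analogue. Colonies counted after two weeks at 37°C. MIC is the concentration giving a 10^2-fold CFU reduction.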

In assay [4] the test system is Mycobacterium tuberculosis. Nature of the assay: Antimicrobial activity against Mycobacterium tuberculosis MC2 assessed as concentration required for 100-fold reduction in bacterial CFU. The format is functional. The method, boiled down: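 Susceptibility followed by CFU counts on plates containing various inhibitor concentrations. MIC99 is taken as the concentration causing a 10^2 reduction in colony forming units.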

Assay [5] relates to Mycobacterium tuberculosis. Nature of the assay: Antimicrobial activity against Mycobacterium tuberculosis H37Rv assessed decrease in mycolic acid biosynthesis by [14C]-acetate incorporation assay. The format is functional, organism-based. The method, boiled down:
(§4)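 Mid-log H37Rv cultures (10 ml) given 5 μCi ^14C-propionate (methylated lipids) or ^14C-acetate (fatty/mycolic acids) plus various LAMS concentrations. Incubated 16 h at 37°C. Mycolic acids and total extractable lipids then analysed.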

Assay [6] deals with Mycobacterium tuberculosis. In words: Antimicrobial activity against Mycobacterium tuberculosis H37Rv assessed decrease in fatty acid biosynthesis by [14C]-acetate incorporation assay. The format is functional, organism-based. Put shortly:
as §4

The test system of assay [7] is Mycobacterium tuberculosis. Nature of the assay: Antimicrobial activity against Mycobacterium tuberculosis H37Rv assessed decrease in PDIM biosynthesis by [14C]propionate incorporation assay. It is filed as functional, organism-based. Put shortly: as §4
Assay [8] concerns Mycobacterium tuberculosis. In words: Antimicrobial activity against Mycobacterium tuberculosis H37Rv assessed decrease in SL-1 biosynthesis by [14C]propionate incorporation assay. The format is functional, organism-based. Put shortly:
as §4

The test system of assay [9] is Mycobacterium tuberculosis. Nature of the assay: Antimicrobial activity against Mycobacterium tuberculosis H37Rv assessed as degeneration of lipid layer in cell wall by transmission electron microscopy. It is filed as functional, organism-based.
Assay [10] concerns Mycobacterium tuberculosis. In words: Antimicrobial activity against Mycobacterium tuberculosis H37Rv assessed as reduction in appearance of dense granular cytoplasm by transmission electron microscopy. It is filed as functional, organism-based.
The subject of assay [11] is Mycobacterium tuberculosis. Nature of the assay: Antimicrobial activity against Mycobacterium tuberculosis H37Rv assessed as occurrence of irregular cell shape by transmission electron microscopy. It is filed as functional, organism-based.
Assay [12] has as its system Mycobacterium tuberculosis H37Rv. In words: Stabilization of Mycobacterium tuberculosis H37Rv FAAL28 assessed as protection against proteolysis. The method, boiled down: (§5)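 Limited tryptic proteolysis of purified protein in the presence of increasing LAMS concentrations. Protection from fragmentation taken as a sign of binding-induced conformational change.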
For assay [13] the test system is unchanged. In words: Stabilization of Mycobacterium tuberculosis H37Rv FACL19 assessed as protection against proteolysis. The method, boiled down:
as §5

The test system is the same in assay [14]. Nature of the assay: Binding affinity to Mycobacterium tuberculosis H37Rv FACL28 assessed as noncovalent protein-ligand interaction by mass spectroscopy. Put shortly: (§6)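 Purified enzyme–inhibitor (EI*) complex extracted with ethyl acetate. Released acyl-AMS detected by mass spectrometry to test for non-covalent versus covalent binding.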
Assay [15] shares this test system. In words: Binding affinity to Mycobacterium tuberculosis H37Rv FAAL19 assessed as noncovalent protein-ligand interaction by mass spectroscopy. The method, boiled down:
as §6

Assay [16] has as its system Mycobacterium tuberculosis. Nature of the assay: Antimicrobial activity against Mycobacterium tuberculosis H37Rv assessed as degeneration of peptidoglycan layer in cell wall by transmission electron microscopy. The format is functional, organism-based.
Assay [17] concerns Mycobacterium tuberculosis H37Rv. In words: Activity at Mycobacterium tuberculosis H37Rv FACL19 assessed as acy-CoA formation by radio-TLC assay.
For assay [18] the test system is unchanged. In words: Activity at Mycobacterium tuberculosis H37Rv FAAL28 assessed as conversion of lauroyl-AMP to lauryl-CoA by radio-TLC assay.
A short description of assay [19]: as §1. Put shortly: as §2
Assay [20] can be described thus: as §3. The method, boiled down: as §2
Another assay relates to Rhodococcus sp. Nature of the assay: Activity at Rhodococcus sp. FAAL expressed in Escherichia coli assessed as palmitoyl-CoA formation at 1 mM by TLC method. Put shortly: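 Recombinant Rhodococcus ro_4064 protein expressed in E. coli, assayed cell-free with palmitic acid as substrate, with or without 1 mM CoASH. Products separated by TLC and detected by autoradiography.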

In general, MIC99 refers to the lowest concentration that inhibits either 99% of growth or 99% of the strains tested, depending on the study. As a reminder, the Km is the substrate concentration at which the rate is half of its maximum. The term IC50 denotes the concentration needed to halve the response being measured. Read a high IC50 as weaker potency in that assay.

SMILES strings stand for the structures. Converted amounts (≈) assume the structure as drawn. The source made the active and inactive calls. The calls are words filed in the database; no cut-off is given here.

As to `CCCCCCCCCCCC(=O)NS(=O)(=O)OC[C@H]1O[C@@H](n2cnc3c(N)ncnc32)[C@H](O)[C@@H]1O`, the inhibition entry in assay [1] and in [2] was “tde” each time. Also, the MIC99 worked out at 100 µM (≈ 52.9 µg/mL) in assay [3] and 215 µM (≈ 114 µg/mL) in [4]. Besides, the Activity result in assay [5], in assay [12] and in assay [13] was “Dose-dependent effect” throughout. Moreover, the outcome in assay [6] was inactive. The result in [7], in assay [8], in [9], in [10], in assay [11] and in assay [15] was Active. For the same molecule, the outcome in [16] was Active. Besides, in assay [14], the Km amounted to 24 µM.

Turning to `CC(C)(COP(=O)(O)OP(=O)(O)OC[C@H]1O[C@@H](n2cnc3c(N)ncnc32)[C@H](O)[C@@H]1OP(=O)(O)O)[C@@H](O)C(=O)NCCC(=O)NCCS` [COENZYME_A], the outcome in assay [17] was Active. In addition, the result (in assay [18]; with Rhodococcus sp.) was inactive. The half-maximal inhibitory concentration (IC50) in assay [19] came to 1.25 µM; in [20], 1.2 µM. In addition, the Ki in assay [19] (read-out: Ki(app)) turned out to be 4.9 µM.

These data come from ChEMBL document CHEMBL1212711, “Mechanistic and functional insights into fatty acid activation in Mycobacterium tuberculosis” (Nat Chem Biol, 2009).
